The source made the active and inactive calls.
Columns and labels:
Rattus norvegicus [1] = species: Rattus norvegicus; test: Antinociceptive activity in Wistar rat at 0.001 to 0.1 nmol, it after 30 mins to 2 hrs by tail flick test; assay type: functional, organism-based
Rattus norvegicus [2] = species: Rattus norvegicus; test: Toxicity in Wistar rat chronic constriction injury model at 1 nmol, it measured 7 days post CCI challenge; assay type: organism-based; details: in vivo, icv_or_intrathecal, 168 h
Rattus norvegicus [3] = species: Rattus norvegicus; test: Reduction of hyperalgesia in Wistar rat chronic constriction injury model at 1 nmol, it measured 7 days post CCI challenge by cold plate test; assay type: functional, organism-based
Summary of the method: (§1)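 In catheterized male Wistar rats with sciatic CCI, a single i.t. dose in water for injection was given on day 7. Thermal hyperalgesia was measured 30 min later as latency to hind-paw shake on a 5 °C cold plate. Data are %MPE, 6-12 rats/group, ANOVA with Bonferroni.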

Rattus norvegicus [4] = species: Rattus norvegicus; test: Selectivity ratio of Ki for rat brain DOR to Ki for rat brain MOR
Mus musculus = test: Antinociceptive activity in C57Bl6 mouse at 1.21 umol/kg, iv after 30 mins by tail flick test; assay type: functional, organism-based
Summary of the method: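 Male C57Bl6 mice (25-28 g) received a single i.v. dose dissolved in saline or water for injection. Radiant-heat tail-flick latency was measured at 5, 15, 30, 60, 120 and 180 min, with a 7 s cut-off. Data are %MPE, 6-8 mice/group.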

Rattus norvegicus [5] = species: Rattus norvegicus; test: Antiallodynic effect in Wistar rat chronic constriction injury model at 0.001 to 1 nmol, it measured 7 days post CCI challenge by Von Frey test; assay type: functional, organism-based
Summary of the method: (§2)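 Male Wistar rats (300-350 g) with i.t. catheters (L4-L6) had CCI made by four loose silk ligatures on the right sciatic nerve. On day 7 they received a single i.t. dose in water for injection. Mechanical allodynia was measured 30 min later with an automatic von Frey device (0.5-26 g) on the midplantar hind paw. Data are %MPE, 6-12 rats/group, ANOVA with Bonferroni.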

Rattus norvegicus [6] = species: Rattus norvegicus; test: Antinociceptive activity in Wistar rat at 0.1 nmol, it after 30 mins by tail flick test; assay type: functional
Summary of the method: (§3)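 Naive male Wistar rats (250-300 g) with i.t. catheters received a single i.t. injection in water for injection (5 µl plus 10 µl flush), 7 days after catheter implantation. Tail-flick latency to a light-bulb heat stimulus at two-thirds of tail length was read 30 min post-dose (timepoints up to 180 min), with a 9 s cut-off. Data are %MPE = (TL-BL)/(cut-off-BL)×100, 7-12 rats/group, ANOVA with Bonferroni.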

[7] = molecular target: Delta-type opioid receptor (Mus musculus, UniProt P32300); test: Activation of DOR in mouse vas deferens
Sequence of Delta-type opioid receptor (Mus musculus, UniProt P32300) (P32300 whole entry): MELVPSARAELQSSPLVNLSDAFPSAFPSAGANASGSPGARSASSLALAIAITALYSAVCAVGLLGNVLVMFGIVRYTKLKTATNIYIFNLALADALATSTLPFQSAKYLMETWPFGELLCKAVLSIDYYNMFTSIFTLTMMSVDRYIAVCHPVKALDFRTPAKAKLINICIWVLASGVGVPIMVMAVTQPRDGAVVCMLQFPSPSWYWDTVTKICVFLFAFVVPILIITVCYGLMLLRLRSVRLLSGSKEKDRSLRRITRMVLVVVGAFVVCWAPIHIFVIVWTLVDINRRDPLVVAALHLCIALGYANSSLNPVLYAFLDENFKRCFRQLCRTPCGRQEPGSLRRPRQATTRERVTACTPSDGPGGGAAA
Summary of the method: (§4)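 Isolated guinea pig ileum (MOR) and mouse vas deferens (DOR) bioassays. A [Leu5]enkephalin standard dose-response curve was run on each tissue preparation, and test IC50 values were normalized to it. Values are means of 3-4 experiments.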

[8] = molecular target: Delta-type opioid receptor (Rattus norvegicus, UniProt P33533); test: Displacement of [3H]DSLET from rat brain DOR after 2 hrs
Sequence of Delta-type opioid receptor (Rattus norvegicus, UniProt P33533) (P33533 whole entry): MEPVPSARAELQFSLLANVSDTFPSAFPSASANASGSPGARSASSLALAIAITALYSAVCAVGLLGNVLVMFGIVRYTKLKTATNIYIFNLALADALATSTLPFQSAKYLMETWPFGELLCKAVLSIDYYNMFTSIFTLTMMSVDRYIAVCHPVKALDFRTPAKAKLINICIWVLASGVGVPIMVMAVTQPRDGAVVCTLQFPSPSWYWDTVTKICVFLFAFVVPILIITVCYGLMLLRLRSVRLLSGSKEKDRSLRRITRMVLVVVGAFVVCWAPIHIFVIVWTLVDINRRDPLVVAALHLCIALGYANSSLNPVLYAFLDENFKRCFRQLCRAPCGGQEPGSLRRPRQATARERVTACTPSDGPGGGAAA
Summary of the method: (§5)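 Rat brain membranes were incubated 2 h at 0 °C with 0.72 nM [3H]DAMGO (MOR) or 0.78 nM [3H]DSLET (DOR). IC50 came from log-dose displacement curves.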

Substance-P receptor [9] = molecular target: T1, Substance-P receptor (Homo sapiens, UniProt P25103); test: Antagonist activity at human NK1 receptor expressed in CHO cells by luminescence assay in presence of SP peptide; assay type: cell-based; details: read-out: pA2 (converted)
T1 sequence (P25103 whole entry): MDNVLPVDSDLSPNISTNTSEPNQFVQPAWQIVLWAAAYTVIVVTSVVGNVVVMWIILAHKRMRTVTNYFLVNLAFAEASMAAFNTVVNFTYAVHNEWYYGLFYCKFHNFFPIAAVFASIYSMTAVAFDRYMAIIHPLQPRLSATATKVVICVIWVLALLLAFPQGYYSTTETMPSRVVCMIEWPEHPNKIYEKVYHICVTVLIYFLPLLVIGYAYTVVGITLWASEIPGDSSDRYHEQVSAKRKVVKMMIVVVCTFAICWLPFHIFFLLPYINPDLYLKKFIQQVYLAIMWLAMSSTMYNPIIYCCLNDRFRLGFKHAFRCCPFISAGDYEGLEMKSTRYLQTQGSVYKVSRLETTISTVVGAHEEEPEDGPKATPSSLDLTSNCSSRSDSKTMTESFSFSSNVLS

Mu-type opioid receptor [10] = molecular target: Mu-type opioid receptor (Rattus norvegicus, UniProt P33535); test: Displacement of [3H]DAMGO from rat brain MOR after 2 hrs; summary of the method: as §5
Sequence of Mu-type opioid receptor (Rattus norvegicus, UniProt P33535) (P33535 whole entry): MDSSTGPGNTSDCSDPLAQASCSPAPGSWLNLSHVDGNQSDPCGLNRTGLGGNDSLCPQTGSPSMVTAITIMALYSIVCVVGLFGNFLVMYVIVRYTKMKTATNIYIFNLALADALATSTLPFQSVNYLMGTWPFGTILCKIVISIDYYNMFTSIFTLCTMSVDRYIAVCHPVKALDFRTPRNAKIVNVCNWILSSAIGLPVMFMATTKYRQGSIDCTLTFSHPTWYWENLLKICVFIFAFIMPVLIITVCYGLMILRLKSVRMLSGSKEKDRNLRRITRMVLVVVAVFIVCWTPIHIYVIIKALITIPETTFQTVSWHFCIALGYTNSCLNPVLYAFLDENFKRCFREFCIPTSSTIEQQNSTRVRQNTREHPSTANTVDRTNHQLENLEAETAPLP

Substance-P receptor [11] = molecular target: T1, Substance-P receptor; test: Displacement of [3H]SP from human NK1 receptor expressed in CHO cells after 20 mins by liquid scintillation counting analysis; assay type: cell-based
Summary of the method: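 Membranes from hNK1/CHO cells (20 µg) were incubated with 0.4 nM [3H]SP and six test concentrations in duplicate. Buffer was 50 mM Tris pH 7.4 with 5 mM MgCl2, bacitracin, bestatin, captopril and PMSF, for 20 min at 25 °C. Nonspecific binding was defined with 10 µM SP. Samples were filtered on PEI-soaked GF/B, counted by scintillation, three independent experiments. Ki by Cheng-Prusoff from nonlinear-regression IC50.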

Mu-type opioid receptor [12] = molecular target: Mu-type opioid receptor (Cavia porcellus, UniProt P97266); test: Activation of MOR in guinea pig ileum; assay type: tissue-based; summary of the method: as §4
Sequence of Mu-type opioid receptor (Cavia porcellus, UniProt P97266) (P97266 whole entry): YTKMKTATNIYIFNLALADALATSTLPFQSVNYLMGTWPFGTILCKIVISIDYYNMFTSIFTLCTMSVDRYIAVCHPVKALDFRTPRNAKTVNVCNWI

Rattus norvegicus [13] = test: (§6) Antiallodynic effect in Wistar rat chronic constriction injury model assessed as cross tolerance developement pretreated with H-Dmt-D-Arg-Aba-beta-Ala-NMe-Bn at 1 nmol, it qd for 6 days administered from 7 days post CCI challenge to day 13 measured 30 mins post morphine challenge by cold plate test; assay type: functional, organism-based
Summary of the method: (§7)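 CCI Wistar rats were made tolerant by 6 days of once-daily i.t. dosing (morphine 3.5 nmol or hybrid 1 nmol). On day 13 they received a single i.t. challenge (morphine 3.5 nmol or hybrid 1 nmol) against repeated-vehicle controls. Von Frey and cold plate tests were run 30 min later. Data are %MPE, 6-8 rats/group, ANOVA with Bonferroni.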

Rattus norvegicus [14] = test: Antiallodynic effect in it dosed Wistar rat measured 7 days post CCI challenge by Von Frey test; assay type: functional; summary of the method: as §2
Rattus norvegicus [15] = test: Reduction of hyperalgesia in it dosed Wistar rat measured 7 days post CCI challenge by cold plate test; assay type: functional; summary of the method: as §1
Rattus norvegicus [16] = species: Rattus norvegicus; test: Antiallodynic effect in Wistar rat chronic constriction injury model at 0.35 to 35 nmol, it measured 7 days post CCI challenge by Von Frey test; assay type: functional, organism-based; summary of the method: as §2
Rattus norvegicus [17] = test: Antiallodynic effect in Wistar rat chronic constriction injury model assessed as tolerance to neuropathic pain at 3.5 nmol, it qd for 6 days administered from 7 days post CCI challenge to day 13 by cold plate test; assay type: functional, organism-based
Summary of the method: (§8)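 CCI Wistar rats received once-daily i.t. injections (morphine 3.5 nmol, hybrids 1 nmol, in water for injection) from day 7 to day 13 after CCI. Von Frey and 5 °C cold plate tests were run 30 min after each dose. Data are %MPE and AUC, 12-16 rats/group, ANOVA with Bonferroni.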

Rattus norvegicus [18] = test: as §6, with “H-Dmt-D-Arg-Aba-Gly-NMe-3',5'-(CF3)2-Bn” for “H-Dmt-D-Arg-Aba-beta-Ala-NMe-Bn”; assay type: functional, organism-based; summary of the method: as §7
Rattus norvegicus [19] = test: (§9) Antiallodynic effect in Wistar rat chronic constriction injury model assessed as cross tolerance developement pretreated with H-Dmt-D-Arg-Aba-beta-Ala-NMe-Bn at 1 nmol, it qd for 6 days administered from 7 days post CCI challenge to day 13 measured 30 mins post morphine challenge by Von Frey test; assay type: functional, organism-based; summary of the method: as §7
Rattus norvegicus [20] = test: Antiallodynic effect in Wistar rat chronic constriction injury model assessed as tolerance to neuropathic pain at 3.5 nmol, it qd for 6 days administered from 7 days post CCI challenge to day 13 by Von Frey test; assay type: functional, organism-based; summary of the method: as §8
Rattus norvegicus [21] = test: Antinociceptive activity in it dosed Wistar rat after 30 mins by tail flick test; assay type: functional; summary of the method: as §3
Rattus norvegicus [22] = test: as §9, with “H-Dmt-D-Arg-Aba-Gly-NMe-3',5'-(CF3)2-Bn” for “H-Dmt-D-Arg-Aba-beta-Ala-NMe-Bn”, “frey” for “Frey”; assay type: functional, organism-based; summary of the method: as §7
[23] = molecular target: Mu-type opioid receptor (Cavia porcellus) (UniProt P97266); test: Antagonist activity at MOR in guinea pig ileum; assay type: tissue-based
Sequence of Mu-type opioid receptor (Cavia porcellus) (P97266 whole entry): as above

[24] = molecular target: Mu-type opioid receptor (Cavia porcellus) (UniProt P97266); test: Partial agonist activity at MOR in guinea pig ileum; assay type: tissue-based; summary of the method: as §4

SMILES: Cc1cc(O)cc(C)c1C[C@H](N)C(=O)N[C@H](CCCNC(=N)N)C(=O)N[C@H]1Cc2ccccc2CN(CCC(N)=O)C1=O
- Activity (Rattus norvegicus [1]): Active
- Activity (Rattus norvegicus [2]): Toxic
- Activity (Rattus norvegicus [3]): Active
- Ratio Ki (Rattus norvegicus [4]): 12.7
- Activity (Mus musculus): Active
- Activity (Rattus norvegicus [5]): Active
- MPE (Rattus norvegicus [6]): 99.7%

SMILES: Cc1cc(O)cc(C)c1C[C@H](N)C(=O)N[C@H](CCCNC(N)=O)C(=O)N[C@H]1Cc2ccccc2CN(CCC(=O)N(C)Cc2cc(C(F)(F)F)cc(C(F)(F)F)c2)C1=O
- Ratio Ki (Rattus norvegicus [4]): 1.5
- IC50 [7]: 1.06 nM
- Ki [8]: 0.55 nM
- Kb (Substance-P receptor [9]): 537 nM
- Ki (Mu-type opioid receptor [10]): 0.37 nM
- Ki (Substance-P receptor [11]): 34.7 nM
- IC50 (Mu-type opioid receptor [12]): 2.03 nM

SMILES: Cc1cc(O)cc(C)c1C[C@H](N)C(=O)N[C@H](CCCNC(=N)N)C(=O)N[C@H]1Cc2ccccc2CN(CCC(=O)N(Cc2cc(C(F)(F)F)cc(C(F)(F)F)c2)CC(C)C)C1=O
- Ki (Substance-P receptor [11]): 743 nM

SMILES: CN1CC[C@]23c4c5ccc(O)c4O[C@H]2[C@@H](O)C=C[C@H]3[C@H]1C5 [MORPHINE]
- Activity (Rattus norvegicus [3]): Active
- Activity (Rattus norvegicus [13]): inactive
- ED50 (Rattus norvegicus [14]): 6.25 nmol
- ED50 (Rattus norvegicus [15]): 377 nmol
- Activity (Rattus norvegicus [16]): Active
- Activity (Rattus norvegicus [17]): Active
- Activity (Rattus norvegicus [18]): inactive
- Activity (Rattus norvegicus [19]): inactive
- Activity (Rattus norvegicus [20]): Active
- ED50 (Rattus norvegicus [21]): 0.49 nmol
- Activity (Rattus norvegicus [22]): inactive

SMILES: Cc1cc(O)cc(C)c1C[C@H](N)C(=O)N[C@H](CCCN=C(N)N)C(=O)N[C@H]1Cc2ccccc2CN(CC(N)=O)C1=O
- Activity (Rattus norvegicus [2]): Toxic

SMILES: Cc1cc(O)cc(C)c1C[C@H](N)C(=O)N[C@H](CCCNC(=N)N)C(=O)N[C@H]1Cc2ccccc2CN(CC(=O)N(Cc2ccccc2)CC(C)C)C1=O
- IC50 [7]: 28.7 nM
- Ke [23]: 5.91 nM
- Activity [24]: Active
- Ki (Substance-P receptor [11]): 1020 nM

SMILES: Cc1cc(O)cc(C)c1C[C@H](N)C(=O)N[C@H](CCCNC(=N)N)C(=O)N[C@H]1Cc2ccccc2CN(CC(=O)N(C)Cc2ccccc2)C1=O
- Ratio Ki (Rattus norvegicus [4]): 24.8
